KCNK3 inh: human KCNK3 channel inhibitors, primary screen, CHO cells, FluxOR thallium flux, B-score. AID 602410, 2012. Potassium channel subfamily K member 3 (Homo sapiens), O14649. B-score at 10 µM. FluxOR fluorescence; stronger effect = lower value. 0.84% of 340,000 active;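 active = B-score under library mean minus 4 SD, starting fluorescence ratio at most library mean plus 5 SD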;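 also: more negative B-score means stronger inhibition of thallium flux through KCNK3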
KCNK9 inh: KCNK9 potassium channel inhibitors, primary screen, HEK293 cells, thallium flux; FluxOR thallium flux fluorescence; stronger effect = lower value; B-score at 10 µM; 1.2% of 310,000 active; AID 488922, 2010;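 active = ratio B-score over 3 SD below the library mean, with starting fluorescence within 5 SD of its mean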;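 also: negative B-score means less thallium flux so channel inhibition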
KCNQ1 pot: potentiators or activators of KCNQ1 channel, primary screen, cell-based, thallium flux, high-throughput | Potassium voltage-gated channel subfamily KQT member 1 (Homo sapiens), P51787 | CHO-K1 KCNQ1, thallium flux FluxOR fluorescence; stronger effect = higher value | B-score at 10 µM | 0.35% of 310,000 active;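 active = fluorescence ratio B-score, a plate-corrected score, at least three library SD, with initial intensity B-score within 5 SD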
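Assay system: stable KCNQ1 CHO-K1 line; medium: assay buffer, equal DMSO in all wells; timing: 90 min dye loading and 20 min compound exposure, both at room temperature; technique: kinetic FluxOR thallium fluorescence, 10-s 1-Hz baseline, 110-s post-stimulus read; read-out basis: B score of baseline-normalized fluorescence ratio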
Kir21 inh: inhibitors of mouse Kir2.1 inward-rectifier potassium channel. Inward rectifier potassium channel 2 (Mus musculus), P35561. HEK293-Kir2.1, FluxOR thallium flux fluorescence; stronger effect = lower value. B-score at 10 µM. 0.85% of 310,000 active. AID 1672, 2009;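 active = fluorescence ratio B-score at or below minus 3 SD of library scores, with starting-brightness B-score within 2 SD, cut at about -4.2 in these data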;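 also: channel flux triggered by added potassium and thallium sulfate stimulus; B-score of peak minus minimum fluorescence over baseline after thallium stimulus; more negative B-score means stronger Kir2.1 block with less thallium influx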
Target sequence (P35561 whole entry, looked up): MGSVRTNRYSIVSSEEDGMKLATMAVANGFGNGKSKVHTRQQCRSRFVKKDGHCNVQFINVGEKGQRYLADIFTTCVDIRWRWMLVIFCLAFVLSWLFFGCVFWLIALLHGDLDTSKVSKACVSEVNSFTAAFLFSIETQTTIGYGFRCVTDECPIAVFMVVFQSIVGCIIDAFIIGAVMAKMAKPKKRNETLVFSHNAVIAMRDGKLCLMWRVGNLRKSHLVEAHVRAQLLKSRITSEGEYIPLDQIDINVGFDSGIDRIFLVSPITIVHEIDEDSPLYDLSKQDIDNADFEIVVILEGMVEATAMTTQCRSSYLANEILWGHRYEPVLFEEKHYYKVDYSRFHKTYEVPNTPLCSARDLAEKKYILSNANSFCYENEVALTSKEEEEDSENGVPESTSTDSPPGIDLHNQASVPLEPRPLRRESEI
hERG protect: hERG rescue from dofetilide block, primary screen, cell-based, CHO-hERG, FluxOR thallium flux, dofetilide IC70. Voltage-gated inwardly rectifying potassium channel KCNH2 (Homo sapiens), Q12809. dofetilide IC70 present. activation (rescue from dofetilide block), less the hit threshold, % at 10 µM. 0.51% of 310,000 active. AID 1511, 2009;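 active = activation above the mean of controls blocked by dofetilide plus 5 SD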;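 also: thallium influx through hERG after potassium depolarization seen as dye fluorescence rise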
KCNQ1 inh: inhibitors of human KCNQ1 channel, primary screen, cell-based, thallium flux, high-throughput | AID 2642, 2010 | B-score at 10 µM | Potassium voltage-gated channel subfamily KQT member 1 (Homo sapiens), P51787 | CHO-K1 KCNQ1, FluxOR thallium flux fluorescence; stronger effect = higher value | 1.3% of 310,000 active;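 active = compounds whose thallium flux B-score, printed positive for inhibition, exceeds three library SD while starting fluorescence stays within three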;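 also: channel opened by potassium depolarization with thallium stimulus after 20 min compound exposure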
KCNQ1 inh valid: KCNQ1 potassium channel inhibitors, confirmation, cell-based, Tl flux, duplicate | shares compounds with KCNQ1 inh | KCNQ1 cell line, FluxOR thallium flux fluorescence | inhibition, % at 10 µM | 93% of 1,600 active | AID 588353, 2011;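 active = primary screen active, with duplicate mean exceeding buffer control mean plus 3 SD of buffer wells, cut at about 28% in these data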;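 also: 0% = buffer control ratio and 100% = XE991 inhibitor control ratio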
CHO Tl flux: thallium flux effects in parental CHO cells, counter-screen for KCNQ1 inhibitor project, cell-based, Tl flux; shares compounds with KCNQ1 inh; parental CHO-K1, FluxOR thallium flux fluorescence ratio; stronger effect = lower value; zero means no signal rise above baseline; 21% of 1,600 active; fluorescence ratio (Tl flux) at 10 µM;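 active = mean of duplicate thallium-flux fluorescence ratios in parental host cells more than 5 SD below the buffer control mean, cut at about 0.38 in these data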;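 also: ratio is peak minus minimum fluorescence divided by baseline fluorescence; actives read low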
KCNQ1 APC inh: KCNQ1 channel inhibitors, confirmation, orthogonal assay, cell-based, automated electrophysiology; 20% of 490 active; shares compounds with KCNQ1 inh; KCNQ1-CHO cells, automated patch clamp current; calls only at 10 µM;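 active = KCNQ1 current drop exceeding 3 SD of negative control wells, seen in both duplicate runs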;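 also: steady state current during a 2 s step from -80 to +40 mV; negative values mean current inhibition and positive values mean potentiation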
KCNQ2 spec: KCNQ2 channel inhibition, selectivity assay for KCNQ1 inhibitor project, cell-based. 71% of 1,600 active. AID 651746, 2012. KCNQ2 cells, FluxOR thallium flux fluorescence. inhibition, % at 10 µM. shares compounds with KCNQ1 inh;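 active = mean percent inhibition of the KCNQ2 thallium signal more than 5 SD above the buffer-only control wells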;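 also: KCNQ2 expressed in CHO cells; 0% = buffer control wells and 100% = XE-991 inhibitor control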
KCNQ1 KCNE1 spec: KCNQ1/KCNE1 channel inhibition, selectivity assay for KCNQ1 inhibitor project, CHO-K1 cells, thallium flux, FluxOR; shares compounds with KCNQ1 inh; FluxOR thallium flux fluorescence; inhibition, % at 10 µM; 77% of 1,600 active;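 active = mean percent inhibition of duplicate wells above the buffer-only control mean plus 3 SD of those controls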;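 also: 0% = buffer only wells and 100% = XE-991 inhibitor control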
Numbers without * were called inactive; i = inactive; · = no result shown; + = active, no number. In the library only some 3.7% were active in any assay of this set; here they are far more common.

SMILES	KCNK3 inh	KCNK9 inh	KCNQ1 pot	Kir21 inh	hERG protect	KCNQ1 inh	KCNQ1 inh valid	CHO Tl flux	KCNQ2 spec	KCNQ1 KCNE1 spec	others
CN(c1ccccc1)S(=O)(=O)c1ccc(NC(=O)c2ccc(F)cc2)cc1	i	i	i	1.19	-3.5	7*	90.5*	0.447	117.0%*	131.0%*	KCNQ1 APC inh=i
CCn1c(/C=C/c2ccc(O)c(O)c2)nc2ccccc2c1=O	i	i	i	-2.87	-17.0	7*	30.5*	0.52	i	i
Cc1cc(NC(=O)c2ccc(Cl)cc2)c(C)cc1O	i	i	i	1.77	-7.2	i	·	·	·	·
CCCn1c(=O)c(C(=O)NCCc2ccc(OC)cc2)c(O)c2ccccc21	i	i	i	-2.84	-0.6	9*	93.0*	0.484	91.0%*	77.0%*	KCNQ1 APC inh=i
CC1Cc2ccccc2N1S(=O)(=O)c1cccc(C(=O)N2CCCCC2)c1 (stereo unspecified)	i	·	·	·	·	·	·	·	·	·
C#CCN(C[C@@H](CC(C)C)NC(=O)OC(C)(C)C)S(=O)(=O)c1ccc(Br)cc1F	i	·	·	·	·	·	·	·	·	·
CCN(c1ccccc1)S(=O)(=O)c1ccc(OC)c(NC(=O)C2=NN(c3ccccc3)C(=O)CC2)c1	i	·	·	·	·	·	·	·	·	·
Cc1cccc(NC(=O)CSc2nc3ccccc3nc2N2CCCC2)c1	i	i	i	-1.82	-9.8	i	·	·	·	·
Cc1cccc(OCCC(=O)OCC(=O)Nc2c(C)nn(-c3ccccc3)c2C)c1	i	i	i	-0.41	-19.8	10*	32.5*	0.469	64.3%*	35.5%*
O=C1C(CCCNC(=S)NCc2ccccc2)NC(=S)N1Cc1ccccc1 (stereo unspecified)	i	i	i	-1.11	-8.6	6*	77.5*	0.303*	i	115.0%*
CCCCN(c1nc2ccccc2nc1Cl)S(=O)(=O)c1ccc(C)cc1	i	i	i	-1.61	-24.4	11*	107.0*	0.356*	118.0%*	144.5%*
CCOC(=O)N1CCN(C(=O)c2ccc(Cl)c(NC(=O)c3cccs3)c2)CC1	i	·	·	·	·	·	·	·	·	·
CCc1ccc(-c2cc(-c3n[nH]c(=S)n3CC)c3ccccc3n2)cc1	·	i	i	0.41	-4.8	i	·	·	·	·
Nc1ccccc1SSc1ccccc1N	i	i	i	0.16	-7.5	i	·	·	·	·
CCOc1ccc(-c2cc(C(=O)NCCCn3ccnc3)c3ccccc3n2)cc1	i	i	i	-3.11	-10.0	6*	26.5*	0.432	85.7%*	43.0%*
COc1ccccc1COCC(O)CN1CCCCC1CO (stereo unspecified)	i	i	i	0.31	-1.2	i	·	·	·	·
CC1CCc2c(sc3nc(C(C)(C)C)nc(N4CCN(C(=O)CCl)CC4)c23)C1 (stereo unspecified)	i	i	i	-1.11	-4.8	11*	109.5*	0.408	128.0%*	156.0%*	KCNQ1 APC inh=i
Cc1ccc(N(C(=O)c2ccco2)C(C(=O)NC2CCCC2)c2ccco2)c(C)c1 (stereo unspecified)	i	i	i	-0.88	-8.9	7*	81.5*	0.444	75.7%*	61.0%*
O=C(CCSc1nc(-c2ccco2)cc(C(F)(F)F)n1)N1CCN(c2ccccn2)CC1	i	i	i	1.49	-8.4	i	·	·	·	·
COC(=O)Cc1nc(Nc2ccccc2)sc1C	i	i	i	-0.68	-12.3	7*	47.0*	0.448	i	46.5%*
Cc1ccc(SCCNS(=O)(=O)c2ccc(F)cc2)cc1	i	i	i	-1.5	-17.5	7*	47.0*	0.484	62.0%*	50.5%*
COc1ccc(Cl)cc1S(=O)(=O)N1CCN(C)CC1	i	i	i	-1.7	-6.9	i	·	·	·	·
Cc1ccccc1S(=O)(=O)N1C[C@H]2CON(C)[C@H]2C[C@H]1c1cccc(-c2ccc(C#N)cc2)c1	i	·	·	·	·	·	·	·	·	·
COc1ccc(CCNc2nc(C)nc3c2oc2ccccc23)cc1OC	i	i	i	-2.16	-35.0	10*	119.5*	0.448	123.0%*	77.5%*	KCNQ1 APC inh=i
CCn1c(/C=C/c2ccc(O)cc2)nc2ccccc2c1=O	i	i	i	-0.9	-8.2	i	·	·	·	·
COc1cccc(NC(=O)C(C)SCc2ccccc2)c1 (stereo unspecified)	i	i	i	0.21	-8.6	i	·	·	·	·
FC(F)(F)c1cccc(NC(=S)NCc2ccccn2)c1	i	i	i	-0.84	-4.4	i	·	·	·	·
c1csc(-c2nnc(NC3CCCCC3)c3ccccc23)c1	i	i	i	0.67	-19.1	10*	52.5*	0.551	68.7%*	51.0%*
Cc1ccc(-c2csc3ncnc(N4CCN(c5ccccc5O)CC4)c23)cc1	i	i	i	2.34	-10.9	i	·	·	·	·
Cc1ccc(C)c(N2CCN(S(=O)(=O)c3ccc(-c4cc(C)no4)s3)CC2)c1	i	i	i	0.51	-8.8	i	·	·	·	·

Screening data deposited in PubChem BioAssay by Johns Hopkins Ion Channel Center.
